Data taken from article PMC11638133 (Journal of Veterinary Internal Medicine, 2024).
Each block holds one molecule with its values, some of them ahead of it.

How the values were obtained:
[1] = test system: renin‐angiotensin‐aldosterone system (RAAS); details: cited from earlier work
[2] = Plasma pharmacokinetics of active drug metabolites after oral CARDALIS®; format: in vivo, beagle dogs; details: linear mixed model, AUC over the first 24 hours, natural logarithmic scale
Outline: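 Healthy purpose-bred beagles, 6 per group, were fed a low-sodium diet for 5 days, then given an oral ACE-inhibitor/mineralocorticoid-antagonist combination for 14 days at 0.25+2 mg/kg q24h, 0.25+2 mg/kg q12h or 0.5+4 mg/kg q12h. Serial Day-13 plasma was stored at −80°C, and three active metabolites were measured by LC-MS/MS. […] Dose–AUC used a linear mixed model (dog random effect, ln scale).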

[3] = test system: renin‐angiotensin‐aldosterone system (RAAS); details: 2 mg/kg PO q24h vs 4 mg/kg PO q24h, monotherapy; cited from earlier work
[4] = highest dose 4 times higher than lowest dose of benazepril

Structure (SMILES): CCOC(=O)[C@H](CCc1ccccc1)N[C@H]1CCc2ccccc2N(CC(=O)O)C1=O [benazepril]
difference in mean ACE‐S between the highest and lowest doses [1, 4]: −59%
difference in mean Ang1‐7 between the highest and lowest doses [1, 4]: +47%
difference in mean AngII between the highest and lowest doses [1, 4]: −38%
lower values of AngII ([1]; highest dose studied (0.5 mg/kg) compared to the lowest dose studied (0.125 mg/kg)): 38%

increase in AUC for a 1 mg increase in dose [2]: 1.54 units
Structure (SMILES): C[C@]12CCC(=O)C=C1C=C[C@@H]1[C@@H]2CC[C@@]2(C)[C@H]1CC[C@@]21CCC(=O)O1 [Canrenone, canrenone]

increase in AUC for a 1 mg increase in dose [2]: 1.99 ng·h/mL
Structure (SMILES): O=C(O)CN1C(=O)[C@@H](N[C@@H](CCc2ccccc2)C(=O)O)CCc2ccccc21 [Benazeprilat, benazeprilat]

Structure (SMILES): CC(=O)S[C@@H]1CC2=CC(=O)CC[C@]2(C)[C@H]2CC[C@@]3(C)[C@@H](CC[C@@]34CCC(=O)O4)[C@H]12 [spironolactone]
Dose-dependent differences in RAAS metabolites (including aldosterone) [3]: no dose‐dependent differences in RAAS metabolites (including aldosterone)

Structure (SMILES): CS[C@@H]1CC2=CC(=O)CC[C@]2(C)[C@H]2CC[C@@]3(C)[C@@H](CC[C@@]34CCC(=O)O4)[C@H]12 [TMS, 7‐alpha‐thiomethylspironolactone]
increase in AUC for a 1 mg increase in dose [2]: 1.50 units
